The source made the active and inactive calls. The calls are words filed in the database; no cut-off is given here.
How the values were obtained:
[1] = Cytotoxicity against mouse RAW264.7 cells assessed as cell survival up to 100 uM; format: cell-based; settings: read-out: Survival
Procedure, shortened: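 RAW 264.7 macrophages were grown with 3.0 mM glutamine, penicillin and streptomycin (100 U/mL each), and 10% heat-inactivated FBS at 37 °C in humidified 5% CO2. Cell survival was examined after exposure to each isolate at concentrations up to 100 μM.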

[2] = test system: RAW264.7; assay: Inhibition of LPS-induced NO release in mouse RAW264.7 cells after 24 hrs by Griess reaction; format: functional, cell-based; settings: RAW264.7, 24 h
Procedure, shortened: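 RAW 264.7 cells (10% heat-inactivated FBS, 3.0 mM glutamine, 37 °C, 5% CO2) seeded at 2 × 10^4 cells/mL. DMSO-solubilized compounds added 1 h before LPS. Supernatant nitrite measured by Griess reagent (0.1% naphthylethylene diamine, 1.0% sulfanilamide in 2.5% phosphoric acid), 10 min at room temperature, A550. NO quantified against a sodium nitrite standard curve. Positive control: N-monomethyl-L-arginine.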

[3] = target: NF-kappa-B inhibitor alpha (Mus musculus) (UniProt Q9Z1E3); assay: Inhibition of IkappaB alpha phosphorylation in LPS-induced mouse RAW264.7 cells by Western blotting analysis
[4] = test system: RAW264.7; assay: Suppression of LPS-induced IL6 protein expression in mouse RAW264.7 cells by ELISA; format: functional, cell-based
Procedure, shortened: (§1)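 RAW 264.7 cells seeded at 4 × 10^5 cells/well and exposed to LPS with or without 2.5, 5.0 or 10.0 μM test agent (DMSO stock diluted in DMEM, added 1 h before LPS) for 18 h. Cytokine in cell-free supernatant measured by mouse ELISA kit per manufacturer's protocol. Means ± SD.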

[5] = target: MAP kinase p38 (Mus musculus) (UniProt P47811+O08911+Q9WUI1+Q9Z1B7); assay: Inhibition of LPS-stimulated p38 phosphorylation in mouse RAW264.7 cells by Western blotting analysis; format: cell-based
Procedure, shortened: (§2)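 Macrophages seeded at 1 × 10^6 cells/well, pretreated 1 h with 2.5, 5.0 or 10.0 μM test agent (DMSO), then stimulated with LPS 1 μg/mL. Dexamethasone 1.0 μM served as positive control. Lysis in ice-cold RIPA with 0.1% PMSF, 12000g for 20 min. SDS-PAGE, PVDF transfer, 5% skim-milk block, primary antibody overnight at 4 °C, HRP secondary (1:12 000) 1.5 h at RT, ECL detection. Means ± SD.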

[6] = test system: RAW264.7; assay: Suppression of LPS-induced iNOS protein expression in mouse RAW264.7 cells by Western blotting analysis; format: functional, cell-based; procedure, shortened: as §2
[7] = target: Transcription factor p65 (Mus musculus) (UniProt Q04207); assay: Inhibition of NFkappaBp65 activation in LPS-induced mouse RAW264.7 cells at 2.5 to 10 uM by Western blotting analysis; format: cell-based; procedure, shortened: as §2
[8] = test system: RAW264.7; assay: Suppression of LPS-induced TNFalpha protein expression in mouse RAW264.7 cells by ELISA; format: functional, cell-based; procedure, shortened: as §1
[9] = test system: RAW264.7; assay: Inhibition of LPS-stimulated ERK phosphorylation in mouse RAW264.7 cells by Western blotting analysis; format: cell-based; procedure, shortened: as §2
[10] = test system: RAW264.7; assay: Inhibition of LPS-stimulated JNK phosphorylation in mouse RAW264.7 cells by Western blotting analysis; format: cell-based; procedure, shortened: as §2

Sequence of NF-kappa-B inhibitor alpha (Mus musculus) (Q9Z1E3 whole entry, looked up): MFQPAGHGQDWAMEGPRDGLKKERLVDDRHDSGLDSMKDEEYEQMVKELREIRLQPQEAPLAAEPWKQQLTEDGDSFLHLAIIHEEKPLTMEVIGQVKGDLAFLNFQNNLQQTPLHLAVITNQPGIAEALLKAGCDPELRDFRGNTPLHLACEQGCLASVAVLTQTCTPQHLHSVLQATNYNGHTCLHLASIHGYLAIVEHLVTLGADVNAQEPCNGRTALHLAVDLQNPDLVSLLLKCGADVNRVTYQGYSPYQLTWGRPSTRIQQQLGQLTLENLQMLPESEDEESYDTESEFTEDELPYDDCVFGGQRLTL
Sequence of Transcription factor p65 (Mus musculus) (Q04207 whole entry): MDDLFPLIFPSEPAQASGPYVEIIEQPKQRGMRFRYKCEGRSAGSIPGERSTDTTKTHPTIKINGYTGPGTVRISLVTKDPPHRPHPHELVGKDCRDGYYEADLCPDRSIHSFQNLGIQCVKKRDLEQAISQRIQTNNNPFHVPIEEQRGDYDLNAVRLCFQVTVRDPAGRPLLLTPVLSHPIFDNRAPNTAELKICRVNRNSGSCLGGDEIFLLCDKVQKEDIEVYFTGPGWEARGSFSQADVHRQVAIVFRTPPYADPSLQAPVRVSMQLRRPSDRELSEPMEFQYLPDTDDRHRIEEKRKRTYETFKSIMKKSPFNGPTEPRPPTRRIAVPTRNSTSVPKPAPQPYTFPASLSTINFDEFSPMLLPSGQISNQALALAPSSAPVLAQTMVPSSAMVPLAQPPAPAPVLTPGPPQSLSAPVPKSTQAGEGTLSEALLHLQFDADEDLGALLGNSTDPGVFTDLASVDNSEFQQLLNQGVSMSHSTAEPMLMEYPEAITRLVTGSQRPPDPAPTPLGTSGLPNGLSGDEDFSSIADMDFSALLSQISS

| Compound | viability [1] | IC50 [2] | further results |
| --- | --- | --- | --- |
| C[C@@]12CC[C@H]3OC(=O)C=C3[C@H]1CC[C@@]13C[C@H](CC[C@]12O)[C@@](O)(CO)C3 | > 90% | > 100 µM | – |
| C[C@@]12[C@H](O)C=C3OC(=O)C=C3[C@H]1CC[C@@]13C[C@@H](CC[C@H]12)[C@@](O)(CO)C3 | > 90% | > 100 µM | – |
| CO[C@@H]1C[C@@]2(CC[C@@]3(C)[C@@H]4CC[C@@H]5C[C@@]4(CC[C@H]23)C[C@]5(O)CO)C(=O)O1 | > 90% | > 100 µM | – |
| C[C@@]12CC=C3OC(=O)C=C3[C@H]1CC[C@@]13C[C@@H](CC[C@H]12)[C@@](O)(CO)C3 | > 90% | > 100 µM | – |
| C[C@@]12C=CC(=O)C[C@H]1CC[C@]13C[C@](O)(CO)[C@@](O)(CC[C@H]12)C3 | > 90% | 27.1 µM | – |
| C[C@@]12CC[C@@]3(O)OC(=O)C=C3[C@H]1CC[C@]13C[C@](O)(CO)[C@@](O)(CC[C@H]12)C3 | > 90% | > 100 µM | – |
| CC(=O)OC[C@]1(O)[C@@H]2CC[C@H]3[C@]4(C)CC[C@@]5(O)OC(=O)C=C5[C@H]4CC[C@]3(C2)[C@H]1O | > 90% | > 100 µM | – |
| C[C@@]12CC[C@@]3(O)OC(=O)C=C3[C@H]1CC[C@@]13C[C@H](CC[C@@H]21)[C@@](O)(CO)[C@@H]3O | > 90% | > 100 µM | – |
| C[C@@]12CC=C3OC(=O)C=C3[C@H]1CC[C@@]13C[C@@H](CC[C@@H]21)[C@@](O)(CO)[C@@H]3O | > 90% | > 100 µM | – |
| C[C@@]12CC[C@@]3(O)OC(=O)C=C3[C@H]1CC[C@@]13C[C@H](CC[C@H]12)[C@@](O)(CO)C3 | > 90% | > 100 µM | – |
| C[C@@]12CC(=O)c3occc3[C@H]1CC[C@]13C[C@](O)(CO)[C@@](O)(CC[C@H]12)C3 | > 90% | > 100 µM | – |
| C[C@@]12CC[C@H]3OC(=O)C=C3[C@H]1CC[C@@]13C[C@@H](CC[C@H]12)[C@@](O)(CO)C3 | > 90% | > 100 µM | – |
| CCOC(=O)/C=C1\C(=O)C=C[C@]2(C)[C@@H]1CC[C@]13C[C@](O)(CO)[C@@](O)(CC[C@H]12)C3 | > 90% | 6.6 µM | inhibition [3]: Active; inhibition [4]: Dose-dependent effect; inhibition [5]: Active; inhibition [6]: Dose-dependent effect; inhibition [7]: Active; inhibition [8]: Dose-dependent effect; inhibition [9]: Active; inhibition [10]: Active |
| CNC(=N)NCCC[C@H](N)C(=O)O [TILARGININE] | – | 40.5 µM | – |
